Not all results are given here.
PGC1a Ac signal – compounds raising PGC1a acetylation signal, primary screen, PGC1a modulator project, cell-based, U2OS, AlphaScreen, signal-increasing mode | overnight | activation, % at 15.6 µM | hit rate 0.21% among 350,000 | AID 651723, 2012;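 active = every replicate reaching activation of at least 50%, whatever the mean replicate activation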;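 also: hits raise the AlphaScreen acetylation signal above neutral controls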
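detection = AlphaScreen lysate read | assay system = U2OS cells expressing flag-PGC1a plus GCN5 | input = 7000 cells/well | dosing = one concentration | times = compound overnight at 37 °C, each detection step 1 h RT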
An asterisk follows results filed as active.

SMILES	PGC1a Ac signal
Cc1ccc(Cl)c(Cn2cnc3c(cnn3C(C)(C)C)c2=O)c1F	-48
OC[C@H]1O[C@@H](n2cnc3c(NCc4ccco4)ncnc32)[C@H](O)[C@@H]1O	72*
CC(c1ccccc1)N1CCN(C(=O)CCl)CC1 (configuration not stated)	-48
Cc1cccc(CCN(CC(=O)NC(C)(C)C)C(=O)c2csnn2)c1	-47
O=C1C=CC2(C=C1)O[C@H](Cc1ccccc1)[C@@H](Cc1ccccc1)O2	-41
N#C/C(=C/c1ccc(OCc2ccc(C(=O)O)cc2)c(Br)c1)c1cccc(F)c1	-96
O=C(O)CC1S/C(=N/N=C/c2ccc(Br)cc2)N(c2ccccc2)C1=O (configuration not stated)	-75
CSc1nn(-c2ccc(C(=O)OC(C(=O)NC(N)=O)C(C)C)cc2)c(=S)s1 (configuration not stated)	-45
CC(NCc1cccs1)C(=O)NC1CCCCC1 (configuration not stated)	-45
CCOC(=O)C1=Nc2ccccc2C1=[N+]=[N-]	-45
Cc1ccc(-n2nc3ccc(N)cc3n2)cc1	-52
CCSc1ccc(NC(=O)c2cccnc2)cc1	226*
CCOc1ccc(C(=O)N/N=C(\c2ccccc2)c2ccccn2)cc1	-80
COc1cc(OC)cc(C(=O)N[C@H](C(=O)OCC(=O)NC(=O)NC(C)(C)C)C(C)C)c1	-43
COc1ccc(S(=O)(=O)NCCC(=O)NCc2ccc(F)cc2)cc1	-80
C[C@@H]1CCCCO[C@@H](CN(C)C)[C@@H](C)CN([C@H](C)CO)C(=O)c2cc(NS(=O)(=O)c3ccc(Cl)cc3)ccc2O1	-45
Cc1c(Cl)cccc1NS(=O)(=O)c1ccc2c(c1)C1C=CCC1C(c1ccc(C(=O)O)cc1)N2 (configuration not stated)	-107
COc1ccc(NC(=O)N[C@H]2CC[C@H](CCn3cc(-c4ccccc4F)nn3)O[C@@H]2CO)cc1	-69
Cc1cccc(S(=O)(=O)N(C)C[C@@H]2OCc3cn(nn3)CCCC(=O)N([C@@H](C)CO)C[C@H]2C)c1	-59
CCc1ccc(NC(=O)C2CC=CCC2C(=O)O)cc1 (configuration not stated)	82*
CCNC(=O)NC(=O)COc1ccccc1C#N	-45
Cc1ccc(CC(=O)Nc2nccs2)cc1	-51
CCCNC(=O)N(C)C[C@H]1Oc2cc(C#CCC(C)C)ccc2S(=O)(=O)N([C@@H](C)CO)C[C@H]1C	-51
O=C(NCc1ccc2c(c1)OCO2)C1CCN(S(=O)(=O)c2cccs2)CC1	83*
Cc1cc(C(F)(F)F)n(-c2nc(C(=O)NNS(=O)(=O)c3ccccc3[N+](=O)[O-])cs2)n1	-110
SMILES	PGC1a Ac signal
C=CCSc1nccc(-c2cc(Cl)sc2Cl)n1	51*
CC(C)CCCCCCCCCCCCC(=O)NCC(=O)NC1C(C)OC(Nc2ncnc3nc[nH]c23)C(O)C1O (configuration not stated)	-71
C[C@H]1CCC/C=C/[C@@H]2C[C@H](O)C[C@H]2[C@H](O)[C@H](S(=O)c2ccc(O)cc2)CC(=O)O1 (some centres not stated)	-66
O=C(CCC1CCCN(C(=O)c2cc(C3CC3)[nH]n2)C1)N1CCN(c2ccccn2)CC1 (configuration not stated)	-98
CCOC(=O)CNC(=O)OC1CCN2Cc3ccccc3N=C12 (configuration not stated)	-78
COc1cccc(C(=O)c2c[nH]c(C(=O)NCc3cccnc3)c2)c1	86*
CC[C@H](C)[C@@H]1NC(=O)[C@@H](CC(C)C)NC(=O)[C@H](C(C)C)NC(=O)[C@H]2CSSC[C@H](NC1=O)C(=O)N2	-72
CCCCOc1ccc(C(=O)C(CN2CCOCC2)c2ccccc2)cc1 (configuration not stated)	-80
C#CC(=O)N(c1ccc(OC)c(OC)c1)C(C(=O)NC1CCCC1)c1cccs1 (configuration not stated)	-103
O=c1c2cn(Cc3ccc(F)cc3)c3ccc(F)cc3c-2nn1Cc1ccc(F)cc1	-45
COCCCn1[nH]c2c3c(ccc2c1=O)C(=O)c1ccccc1C3=O	-46
CCCCCCC(=O)Nc1ccc(C(=O)N/N=C/c2cccnc2)cc1	417*
CNc1ccc2ncc(-c3ccc(OC)c(OC)c3)n2n1	-58
CN(CCc1ccccc1)C(=O)c1ccc(NC(=O)Cc2ccc(NC(=O)C3CCN(C(=O)C4CCCCC4)CC3)cc2)cc1	-42
COc1ccccc1NC(=O)CCC(=O)Nc1ccccc1OC	54*
CCOC(=O)c1[nH]c(C)c(C(=O)Nc2cc(Cl)ccc2C)c1C	78*
O=C(N/N=C/c1ccc(F)cc1)c1c(O)c2ccccc2[nH]c1=O	-45
Cc1[nH]c2ccccc2c1/C=N/Nc1nc2ccccc2[nH]1	80*
O=C(COC(=O)c1ccco1)NCc1ccc2c(c1)OCO2	-45
COc1ccccc1C1c2ccc3ccccc3c2Oc2ncn(CCN(C)C)c(=N)c21 (configuration not stated)	58*

Source: PubChem
